Measurements taken from ChEMBL document CHEMBL1141376, “New fluorescent adenosine A1-receptor agonists that allow quantification of ligand-receptor interactions in microdomains of single living cells” (J Med Chem, 2007).

Assays:
Adenosine receptor A2b = molecular target: T1, Adenosine receptor A2b (Homo sapiens, UniProt P29275); assay: Activity at human adenosine A2B receptor assessed as stimulation of [3H]cAMP accumulation in CHO cells; format: functional, cell-based
T1 sequence (P29275 whole entry): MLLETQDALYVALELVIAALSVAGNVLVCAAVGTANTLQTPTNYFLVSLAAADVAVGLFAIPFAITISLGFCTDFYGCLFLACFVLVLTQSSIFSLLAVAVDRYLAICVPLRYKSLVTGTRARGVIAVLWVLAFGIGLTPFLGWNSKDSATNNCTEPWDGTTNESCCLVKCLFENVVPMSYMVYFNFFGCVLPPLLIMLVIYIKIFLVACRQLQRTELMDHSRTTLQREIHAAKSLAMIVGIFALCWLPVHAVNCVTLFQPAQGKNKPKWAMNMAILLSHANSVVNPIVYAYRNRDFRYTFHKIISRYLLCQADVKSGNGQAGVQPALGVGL
How it was run: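 CHO cells expressing human A2B receptor, confluent in 24-well dishes, [3H]adenine-labelled 2 h at 37 °C in HEPES-buffered Hank's, then rolipram 10 µM 15 min. Agonist added 10 min without forskolin. HCl termination, alumina-column isolation of [3H]-cAMP, scintillation counting. pEC50 by sigmoidal curve fitting; each experiment in triplicate.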

Adenosine receptor A3 = molecular target: T2, Adenosine receptor A3 (Homo sapiens, UniProt P0DMS8); assay: Activity at human adenosine A3 receptor assessed as inhibition of forskolin-stimulated cAMP accumulation in CHO cells; format: functional, cell-based
T2 sequence (P0DMS8 whole entry): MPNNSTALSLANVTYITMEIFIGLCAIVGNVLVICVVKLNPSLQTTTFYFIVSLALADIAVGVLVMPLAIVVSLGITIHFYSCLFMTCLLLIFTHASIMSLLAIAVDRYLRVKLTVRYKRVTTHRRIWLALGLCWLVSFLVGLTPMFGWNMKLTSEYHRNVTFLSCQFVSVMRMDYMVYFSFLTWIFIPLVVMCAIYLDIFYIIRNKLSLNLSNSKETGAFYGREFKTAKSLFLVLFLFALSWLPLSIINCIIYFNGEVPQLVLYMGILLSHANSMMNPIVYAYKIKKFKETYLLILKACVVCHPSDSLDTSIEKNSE
How it was run: (§1)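 Clonal CHO cells stably expressing human A1 (CHO-A1H) or human A3 (CHO-A3) grown to confluence in 24-well dishes. Labelled with [3H]adenine 2 h at 37 °C in HEPES-buffered Hank's, washed, rolipram 10 µM 15 min. Agonist 5 min, then forskolin 3 µM a further 10 min. Stopped with HCl; [3H]-cAMP isolated on alumina columns, scintillation counted. pEC50 from sigmoidal fits; triplicate determinations.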

Adenosine receptor A1 [1] = molecular target: T3, Adenosine receptor A1 (Homo sapiens, UniProt P30542); assay: (§2) Agonist activity at adenosine A1 receptor assessed as inhibition of forskolin-stimulated [3H]cAMP accumulation in CHO cells; format: functional, cell-based; how it was run: as §1
T3 sequence (P30542 whole entry): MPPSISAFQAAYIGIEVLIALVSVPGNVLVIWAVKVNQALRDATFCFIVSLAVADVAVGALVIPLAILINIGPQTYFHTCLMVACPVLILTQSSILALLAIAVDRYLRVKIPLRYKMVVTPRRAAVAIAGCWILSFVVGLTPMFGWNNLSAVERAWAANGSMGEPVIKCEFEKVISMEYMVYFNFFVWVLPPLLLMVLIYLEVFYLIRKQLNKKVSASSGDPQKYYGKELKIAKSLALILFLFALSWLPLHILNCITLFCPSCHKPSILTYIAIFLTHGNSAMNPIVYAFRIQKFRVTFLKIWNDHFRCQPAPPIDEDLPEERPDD

[2] = molecular target: T4, Adenosine receptor A1 (Homo sapiens) (UniProt P30542); assay: as §2; format: functional, cell-based; conditions: concentration not given here; how it was run: as §1
T4 sequence (whole entry): T3 sequence (P30542 whole entry)

[3] = molecular target: T4, Adenosine receptor A1 (Homo sapiens); assay: Ratio of pEC50 to pKd at human adenosine A1 receptor in CHO cells; format: cell-based
How it was run: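 Derived as the difference between -log EC50 from forskolin (3 µM)-stimulated [3H]-cAMP inhibition in CHO-A1H cells and -log KD from inhibition of 1 nM [3H]-DPCPX binding to intact CHO-A1H cells.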

Adenosine receptor A2a = Adenosine receptor A2a (Homo sapiens, UniProt P29274); assay: Activity at human adenosine A2A receptor assessed as stimulation of [3H]cAMP accumulation in CHO cells; format: functional, cell-based
Adenosine receptor A1 [4] = molecular target: T3, Adenosine receptor A1; assay: (§3) Displacement of [3H]DPCPX from human adenosine A1 receptor in CHO cells; format: cell-based
How it was run: (§4)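 Whole confluent CHO-A1H cells in serum-free DMEM/F12 with competing ligand plus [3H]-DPCPX 1 nM final, 2 h at 37 °C in 5% CO2. Nonspecific binding with 10 µM XAC. Washed twice with cold PBS, scintillant added, counted.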

[5] = molecular target: T4, Adenosine receptor A1 (Homo sapiens); assay: as §3; format: cell-based; conditions: concentration not given here; how it was run: as §4
Adenosine receptor A1 [6] = molecular target: T3, Adenosine receptor A1; assay: Activity at human adenosine A1 receptor assessed as inhibition of forskolin-stimulated cAMP accumulation in CHO cells; format: functional, cell-based; how it was run: as §1

Sequence of Adenosine receptor A2a (P29274 whole entry): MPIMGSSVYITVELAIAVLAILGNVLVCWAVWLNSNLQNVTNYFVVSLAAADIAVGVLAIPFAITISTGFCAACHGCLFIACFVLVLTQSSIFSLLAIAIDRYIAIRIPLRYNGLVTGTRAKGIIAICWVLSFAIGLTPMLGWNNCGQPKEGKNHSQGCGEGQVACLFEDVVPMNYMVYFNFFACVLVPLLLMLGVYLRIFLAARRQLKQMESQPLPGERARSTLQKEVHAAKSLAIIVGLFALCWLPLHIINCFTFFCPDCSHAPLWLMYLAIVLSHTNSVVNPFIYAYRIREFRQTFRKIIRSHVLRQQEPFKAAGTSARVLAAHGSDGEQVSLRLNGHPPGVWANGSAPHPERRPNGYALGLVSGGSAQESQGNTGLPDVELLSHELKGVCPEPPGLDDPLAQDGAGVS

SMILES | EC50 (Adenosine receptor A2b) [nM] | EC50 (Adenosine receptor A3) [nM] | EC50 (Adenosine receptor A1 [1]) [nM] | inhibition [2] [%] | Ratio [3] | EC50 (Adenosine receptor A2a) [nM] | Kd (Adenosine receptor A1 [4]) [nM] | inhibition [5] [%] | EC50 (Adenosine receptor A1 [6]) [nM]
CCNC(=O)[C@H]1O[C@@H](n2cnc3c(NCCCCNC(=O)CCCCCNC(=O)COc4ccc(/C=C/C5=[N+]6C(=Cc7ccc(-c8cccs8)n7[B-]6(F)F)C=C5)cc4)ncnc32)[C@H](O)[C@@H]1O | 2040 | 2.69 | 3.39 | 99 | 1.67 | 174 | 158 | 49.3 | 3.39
CCNC(=O)[C@H]1O[C@@H](n2cnc3c(N)ncnc32)[C@H](O)[C@@H]1O |  |  |  | 98 |  |  |  | 83.3 | 
CCNC(=O)[C@H]1O[C@@H](n2cnc3c(NCCCNC(=O)CCCCCNC(=O)COc4ccc(/C=C/C5=[N+]6C(=Cc7ccc(-c8cccs8)n7[B-]6(F)F)C=C5)cc4)ncnc32)[C@H](O)[C@@H]1O |  |  | 0.692 | 92 | 2.55 |  | 245 | 50.9 | 
CCNC(=O)[C@H]1O[C@@H](n2cnc3c(NCCCCCCCCNC(=O)CCCCCNC(=O)COc4ccc(/C=C/C5=[N+]6C(=Cc7ccc(-c8cccs8)n7[B-]6(F)F)C=C5)cc4)ncnc32)[C@H](O)[C@@H]1O |  |  | 12 | 77 |  |  |  |  | 
O=C(CCCCCNC(=O)COc1ccc(/C=C/C2=[N+]3C(=Cc4ccc(-c5cccs5)n4[B-]3(F)F)C=C2)cc1)NCCCCNc1ncnc2c1ncn2[C@@H]1O[C@H](CO)[C@@H](O)[C@H]1O |  |  | 5.13 | 96 | 1.64 |  | 224 | 48.1 | 
CCNC(=O)[C@H]1O[C@@H](n2cnc3c(NCCCCCNC(=O)CCCCCNC(=O)COc4ccc(/C=C/C5=[N+]6C(=Cc7ccc(-c8cccs8)n7[B-]6(F)F)C=C5)cc4)ncnc32)[C@H](O)[C@@H]1O |  |  | 0.708 | 96 |  |  |  |  | 
